Assay outcomes from PubChem BioAssay.
Shown are actives, neighbours in structure and some others; about 2.3% of the full set was active somewhere.
TRPC6 activator: mouse TRPC6 channel activators, primary screen, cell-based, HEK293, membrane potential dye; Short transient receptor potential channel 6 (Mus musculus), Q61143; HEK293-TRPC6 membrane potential dye fluorescence; stronger effect = higher value; B-score at 10 µM; 310,000 compounds, 0.13% hits;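 active = B-score of the integrated fluorescence ratio above library mean plus 3 SD, and starting fluorescence ratio within library mean plus 5 SD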;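 also: higher score means more depolarization so channel activation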
Target sequence (Q61143 whole entry, looked up): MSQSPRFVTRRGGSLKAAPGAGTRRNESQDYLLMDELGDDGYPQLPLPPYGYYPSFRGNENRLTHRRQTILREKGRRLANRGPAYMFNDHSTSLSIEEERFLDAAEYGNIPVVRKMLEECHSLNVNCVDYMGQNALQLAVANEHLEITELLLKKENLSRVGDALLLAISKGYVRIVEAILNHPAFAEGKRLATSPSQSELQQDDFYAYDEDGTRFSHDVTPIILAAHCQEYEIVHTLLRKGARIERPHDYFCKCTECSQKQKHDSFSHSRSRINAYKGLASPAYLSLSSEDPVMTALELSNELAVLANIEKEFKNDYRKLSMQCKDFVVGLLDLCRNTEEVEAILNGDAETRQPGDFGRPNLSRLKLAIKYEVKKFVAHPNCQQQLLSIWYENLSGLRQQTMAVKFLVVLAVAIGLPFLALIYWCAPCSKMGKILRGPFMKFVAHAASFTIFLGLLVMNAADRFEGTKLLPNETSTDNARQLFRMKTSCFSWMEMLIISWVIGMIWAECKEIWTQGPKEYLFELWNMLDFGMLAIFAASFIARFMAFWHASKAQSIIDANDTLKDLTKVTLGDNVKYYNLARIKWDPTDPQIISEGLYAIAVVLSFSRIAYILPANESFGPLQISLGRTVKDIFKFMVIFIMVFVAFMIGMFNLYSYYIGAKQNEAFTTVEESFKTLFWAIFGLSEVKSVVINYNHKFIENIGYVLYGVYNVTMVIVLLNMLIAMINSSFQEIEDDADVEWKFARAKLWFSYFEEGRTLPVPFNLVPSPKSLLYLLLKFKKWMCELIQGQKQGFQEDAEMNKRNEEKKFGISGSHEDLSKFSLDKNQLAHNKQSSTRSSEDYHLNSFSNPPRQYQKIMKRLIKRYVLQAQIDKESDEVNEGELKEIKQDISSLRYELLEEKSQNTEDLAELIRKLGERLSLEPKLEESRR
TRPC6 inh: mouse TRPC6 channel inhibitors, primary screen, cell-based, HEK293, membrane potential dye; ACh-evoked depolarization; stronger effect = lower value; B-score at 10 µM; 310,000 compounds, 1.1% hits; AID 2553, 2010;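 active = B-score under library mean minus 3 SD, initial fluorescence not abnormally high, positive integrated signal ratio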;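 also: B-score derived from integrated fluorescence ratio over the kinetic read; more negative B-score means stronger inhibition of depolarization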
TRPC4 block: inhibitors of mouse TRPC4 channel, primary screen, Fluo4 calcium, HEK293 TRPC4beta/mu-opioid cells; Short transient receptor potential channel 4 (Mus musculus), Q9QUQ5; 300,000 compounds, 0.39% hits; B-score at 10 µM; DAMGO-evoked Fluo4 calcium flux; stronger effect = lower value;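 active = B-score over 3 SD under the library average, no early fluorescence shift, positive overall ratio signal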
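Material: HEK293 cells with stable TRPC4beta plus mu-opioid receptor expression; probe or stimulus: DAMGO in two steps, submaximal then maximal; technique: Fluo4 calcium fluorescence by kinetic imaging, 5 s 1 Hz baseline; measure: integrated fluorescence ratio relative to baseline, converted to per-well B score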
TRPC4 PAM: positive allosteric modulators of TRPC4, primary screen, cell-based, mouse TRPC4beta, HEK293 mu-opioid, Fluo-4 calcium; DAMGO EC20, Fluo-4 Ca2+ flux; stronger effect = higher value; B-score at 10 µM; 310,000 compounds, 0.42% hits; Short transient receptor potential channel 4 (Mus musculus), Q9QUQ5;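 active = B-score of calcium response area above 5 SD of library B-scores, with initial fluorescence ratio within 5 SD of library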;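 also: B-score of integrated fluorescence ratio over time as area under calcium response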
TRPC4 act: activators of mouse TRPC4 channel, primary screen, Fluo4 calcium, HEK293 TRPC4beta/mu-opioid cells; B-score at 10 µM; Short transient receptor potential channel 4 (Mus musculus), Q9QUQ5; Fluo4 calcium fluorescence; stronger effect = higher value; 310,000 compounds, 0.49% hits; AID 2237, 2010;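 active = B-score above 5 SD of library B-scores, and initial fluorescence ratio not above library mean plus 5 SD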;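 also: positive B-score marks a calcium rise read as TRPC4 activation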
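Assay system: HEK293 stable line with TRPC4beta plus mu-opioid receptor; schedule: 45 min room-temperature Fluo4 loading, 110 s read; technique: kinetic Fluo4 calcium fluorescence; evaluation: integrated baseline-normalised fluorescence ratio, converted to per-well B score; controls: buffer (low) and maximal DAMGO (high)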
TRPC4 spec 2: mouse TRPC4 off-target activity of TRPC6 inhibitors, second screen. 920 compounds, 42% hits. HEK293 TRPC4/MOR, membrane potential dye fluorescence; channel activated by saturating DAMGO dose. shares compounds with TRPC6 inh. AID 2776. inhibition, % at 10 µM;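 active = compounds whose fluorescence signal differed from control wells by over 3 SD, either direction, in both duplicate plates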
TRPC4 spec: mouse TRPC4 modulation by TRPC6 hits, confirmation, selectivity assay for TRPC6 inhibitor project, cell-based, HEK293 TRPC4/mu-opioid, membrane potential dye; shares compounds with TRPC6 inh; membrane potential fluorescence; activity change, negative = inhibition, % at 10 µM; 920 compounds, 61% hits; AID 2777, 2010;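 active = rise or fall in signal beyond 3 SD of buffer-only wells in both replicate plates, either sign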;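 also: integrated kinetic ratio of fluorescence range over baseline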
HEK293 MPD ctr 2-1: nonspecific membrane potential effects, parental HEK293, confirmation, counter-screen for TRPC6 inhibitor project, cell-based, second counter screen | 920 compounds, 31% hits | parental HEK293 membrane potential dye fluorescence; maximal acetylcholine challenge after compound addition | signal change vs control, % at 10 µM | shares compounds with TRPC6 inh | AID 2779, 2010;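 active = membrane potential signal moving either way by over 3 SD of the maximum-effect control, in both duplicate plates, meaning non-specific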
HEK293 MPD ctr-1: membrane potential modulation in parental HEK293, confirmation, counter-screen for TRPC6 inhibitor project, cell-based; parental HEK293 membrane potential dye fluorescence; 920 compounds, 60% hits; AID 2780, 2010; shares compounds with TRPC6 inh; membrane potential signal change, % at 10 µM;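 active = membrane potential signal shifting up or down by more than 3 SD of buffer-only wells, on both duplicate plates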
HEK293 MPD ctr-2: parental HEK293 membrane potential modulation, confirmation, counter-screen for TRPC6 modulator project, cell-based | shares compounds with TRPC6 inh | membrane potential dye fluorescence | membrane potential signal change, % at 10 µM | 2,400 compounds, 51% hits;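 active = membrane potential signal moves up or down beyond 5 SD from buffer-only wells, on both duplicate plates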
HEK293 MPD ctr 2-2: second counter-screen for TRPC6 modulators: effect in parental HEK293 cells; inhibition, % at 10 µM; AID 488926; membrane potential dye fluorescence; after compound, maximal acetylcholine stimulation; shares compounds with TRPC6 inh; 2,400 compounds, 14% hits;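 active = membrane potential signal drops by more than 5 SD from the mean control signal, in both duplicate plates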;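 also: plate controls were acetylcholine ECmax control wells for no effect and buffer only wells for full effect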
TRPC4 ctr mod: TRPC4 modulation by TRPC6 hit compounds, confirmation, selectivity assay for TRPC6 modulator project, cell-based, HEK293 TRPC4/mu-opioid, membrane potential dye, mouse; membrane potential fluorescence; 2,400 compounds, 69% hits; shares compounds with TRPC6 inh; percent change from control (negative = decrease, positive = increase), % at 10 µM; AID 488927, 2010;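 active = membrane potential signal moved up or down beyond 5 SD of buffer control wells, in both duplicate plates, actives on both sides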;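 also: plate controls were assay buffer wells for no effect and DAMGO maximal-effect wells for full effect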
TRPC4 ctr inh 2: mouse TRPC4 off-target activity of TRPC6 modulators, second screen; 2,400 compounds, 55% hits; inhibition, % at 10 µM; AID 488928; shares compounds with TRPC6 inh; HEK293 TRPC4/mu-opioid, membrane potential dye fluorescence; stimulated with maximal-effect DAMGO;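 active = drop in membrane potential signal beyond 5 SD of the control wells in both duplicate plates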;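 also: TRPC4 counter screen for TRPC6 hits run under conditions tuned for TRPC6 not TRPC4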
TRPC6 inh conf: mouse TRPC6 channel inhibitors, confirmation, HEK293 cells, membrane potential dye, duplicate; shares compounds with TRPC6 inh; ACh-evoked depolarization; inhibition, % at 10 µM; 3,300 compounds, 43% hits; AID 488960, 2010;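 active = fluorescence ratio falls more than 5 SD below the full-stimulation control mean, in both duplicate runs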;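 also: integrated fluorescence ratio of peak minus minimum over baseline after agonist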
TRPC6 act conf: mouse TRPC6 channel activators, confirmation, HEK293 cells, membrane potential dye, duplicate; shares compounds with TRPC6 inh; HEK293-TRPC6 membrane potential dye fluorescence, FDSS; activation, % at 10 µM; 2,800 compounds, 11% hits;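 active = ratio signal rise beyond 5 SD above unstimulated control wells' mean, seen in both duplicate runs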;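 also: plate controls were buffer EC0 wells for no effect and acetylcholine ECmax response for full effect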
Active calls of the source: *; i = inactive; . = no result given.

SMILES | TRPC6 activator | TRPC6 inh | TRPC4 block | TRPC4 PAM | TRPC4 act | HEK293 MPD ctr-2 | HEK293 MPD ctr 2-2 | TRPC4 ctr mod | TRPC4 ctr inh 2 | TRPC6 inh conf | TRPC6 act conf | others
CCCNC(=O)c1c[nH]c2ccc(S(=O)(=O)N(C)c3ccc(OCC)cc3)cc2c1=O | i | i | i | i | i | . | . | . | . | . | .
CCOC(=O)c1cnc2c(Cl)cccc2c1NCCN1CCOCC1 | i | i | i | i | i | . | . | . | . | . | .
O=C(Nc1ccc2c(c1)OCCO2)c1ccc(NC(=O)C2CCCO2)cc1 (stereo not given) | i | -5.21* | i | i | i | i | i | i | i | i | i
COc1ccc(N2CCN(C(=O)c3ccccc3F)CC2)c([N+](=O)[O-])c1 | i | i | i | i | i | . | . | . | . | . | .
CCn1c(P(C)(=O)O)nc2cc(NC(=O)c3ccccc3Cl)ccc21 | i | i | i | i | i | . | . | . | . | . | .
CC(=O)Nc1cccc(C(=O)OCC(=O)NNC(=O)c2ccc([N+](=O)[O-])cc2)c1 | i | i | i | i | i | . | . | . | . | . | .
O=C(CNC(=O)c1ccccc1F)N/N=C/c1cn[nH]c1-c1ccccc1 | i | -5.81* | i | i | i | i | i | i | i | i | .
Cc1ccc(Nc2nc(-c3sc(N)nc3C)cs2)cc1 | i | -7.66* | i | i | i | . | . | . | . | i | i | TRPC4 spec 2=i;TRPC4 spec=-10.9%*;HEK293 MPD ctr 2-1=i;HEK293 MPD ctr-1=-237.0%*
CCN(CC(=O)NCc1ccncc1)S(=O)(=O)c1ccc(OC)cc1 | i | i | i | i | i | . | . | . | . | . | .
N#Cc1ccc(Cl)cc1NC(=O)COC(=O)[C@H](CCC(N)=O)NC(=O)c1ccc(F)cc1 | i | i | i | i | i | . | . | . | . | . | .
COc1ccc(N2C(=O)CSC2c2ccc3c(c2)OCO3)cc1 (stereo not given) | i | -7.54* | i | i | i | . | . | . | . | i | i | TRPC4 spec 2=i;TRPC4 spec=i;HEK293 MPD ctr 2-1=i;HEK293 MPD ctr-1=i
COC(=O)c1sccc1Oc1c(Cl)cccc1[N+](=O)[O-] | i | i | i | i | i | . | . | . | . | . | .
CCOc1ccccc1OCCN1CCC(Cc2ccccc2)CC1 | i | i | i | i | i | . | . | . | . | . | .
COc1ccc(S(=O)(=O)N2CCN(c3ccc4nnc(-c5ccc(F)cc5)n4n3)CC2)cc1 | i | -6.78* | i | i | i | . | . | . | . | i | i | TRPC4 spec 2=i;TRPC4 spec=i;HEK293 MPD ctr 2-1=i;HEK293 MPD ctr-1=i
Cc1nnc(Nc2ccc(C(=O)NCCO)cc2)c2ccccc12 | i | i | i | i | i | . | . | . | . | . | .
CC(C)OP(=O)(CCP(=O)(OC(C)C)OC(C)C)OC(C)C | i | i | i | i | i | . | . | . | . | . | .
CC(CN1c2ccccc2Sc2ccccc21)N(C)C (stereo not given) | i | -6.14* | i | i | i | i | 93.5%* | 8.0%* | 32.0%* | 72.0%* | i
CC(C)Oc1ccc(S(=O)(=O)N2CCCCC2)cc1NC(=O)C1CCC1 | i | i | i | i | i | . | . | . | . | . | .
CC(C)Cc1ccc(C2=CSC3=NCCN23)cc1 | i | -5.82* | i | i | i | 94.5%* | i | i | 55.0%* | 48.5%* | .
CCN(CC)C(=O)CSc1nc2ccccc2c(=O)n1-c1cccc(OC)c1 | 12.4* | -5.9* | i | i | i | 157.5%* | i | 36.0%* | i | i | 73.0%*
Cc1cc(C)c2nc(C)cc(Nc3ccc(C(=O)N4CCOCC4)cc3)c2c1 | i | -6.92* | i | i | i | . | . | . | . | 70.3%* | i | TRPC4 spec 2=i;TRPC4 spec=-16.4%*;HEK293 MPD ctr 2-1=i;HEK293 MPD ctr-1=-271.5%*
O=C(COc1ccc(Br)cc1Br)NNC(=O)c1cccs1 | i | i | i | i | i | . | . | . | . | . | .
CCCCc1nc2cc(C(=O)N3CCCC(OCCC)C3)ccc2o1 (stereo not given) | i | i | i | i | i | . | . | . | . | . | .
Cc1ccc(S(=O)(=O)N2CCN(C(=O)c3ccccc3)CC2)cc1 | 14.7* | -12.4* | i | i | i | i | i | i | i | 66.0%* | 98.0%*
